# Test results: ChEMBL document CHEMBL1126909, “Synthesis and pharmacological examination of benzofuran, indan, and tetralin analogues of 3,4-(methylenedioxy)amphetamine” (J Med Chem, 1993)
# Columns and labels:
# Format in all cases: functional
# [1] = species: Rattus norvegicus; assay: Inhibitory concentration against [3H]- DA uptake in crude rat synaptosomes; settings: Brain
# In short: (§1)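 Crude synaptosomes from male Sprague-Dawley rat tissue homogenised in ice-cold isotonic sucrose. Preincubated 5 min at 37 °C under aeration with pargyline (final 100 μM), then chilled. Tritiated transmitter added at 10 nM final and uptake run 5 min at 37 °C. Catecholamine buffer had 0.06 mM ascorbate. Filtered and counted by scintillation. 9–10 concentrations in triplicate, 3–4 experiments, four-parameter logistic fit for IC50 ± SEM.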
# [2] = species: Rattus norvegicus; assay: Inhibitory concentration against [3H]- NE uptake in crude rat synaptosomes; settings: Brain; in short: as §1
# [3] = species: Rattus norvegicus; assay: Inhibitory concentration against [3H]- 5-HT uptake in crude rat synaptosomes; settings: Brain; in short: as §1
# [4] = species: Rattus norvegicus; assay: Tested for drug-discrimination stimulus effect in S-1c trained rats
# In short: (§2)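 Male Sprague-Dawley rats (175–200 g) held at about 80% of free-feeding weight were trained on two levers to tell (S)-1c·HCl 1.75 mg/kg from saline. Test drugs were given in 0.9% saline, ip, 30 min before sessions run under extinction. A session ended at 50 presses on one lever, or was scored disrupted if not done within 5 min. %SDL counts nondisrupted rats. ED50 and 95% CI were derived by Litchfield–Wilcoxon.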
# [5] = system: Rattus norvegicus; assay: Number of animals tested to that of number of animals disrupted in 3 trained at 0.215 mg/kg; Number of animals tested=11
# In short: (§3)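 Drug-discrimination rats were male Sprague-Dawley, 175–200 g, kept at about 80% of free-feeding weight. They were trained against saline on (S)-1c·HCl 1.75 mg/kg, 3·HCl 1.71 mg/kg or (S)-amphetamine sulfate 1 mg/kg. Test drug was given ip in 0.9% saline at 1 mL/kg, 30 min before sessions run under extinction. A session ended at 50 presses on one lever; failing 50 presses within 5 min was scored as disrupted.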
# [6] = system: Rattus norvegicus; assay: Number of animals tested to that of number of animals disrupted in 3 trained at 0.429 mg/kg; Number of animals tested=12; in short: as §3
# [7] = system: Rattus norvegicus; assay: Percentage of nondisrupted animals selecting drug liver in 3 trained at 0.429 mg/kg; SDL
# In short: (§4)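 Rats and training are as above: male Sprague-Dawley, food-restricted, with training doses per drug group. Test drug was given ip in saline 30 min before extinction sessions. %SDL is the share of nondisrupted rats reaching 50 presses on the drug lever. A rat not completing 50 presses in 5 min was scored as disrupted.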
# [8] = system: Rattus norvegicus; assay: Percentage of nondisrupted animals selecting drug liver in 3 trained at 0.643 mg/kg; SDL; in short: as §4
# [9] = system: Rattus norvegicus; assay: Number of animals tested to that of number of animals disrupted in S-1c trained at 0.429 mg/kg; Number of animals tested=11; in short: as §3
# [10] = system: Rattus norvegicus; assay: Number of animals tested to that of number of animals disrupted in 3 trained at 1.286 mg/kg; Number of animals tested=8; in short: as §3
# [11] = species: Rattus norvegicus; assay: Inhibitory concentration against [3H]- DA uptake, p<0.0001
# [12] = system: Rattus norvegicus; assay: Percentage of nondisrupted animals selecting drug liver in 3 trained at 1.286 mg/kg; SDL; in short: as §4
# [13] = system: Rattus norvegicus; assay: Percentage of nondisrupted animals selecting drug liver in 3 trained at 0.108 mg/kg; SDL; in short: as §4
# [14] = system: Rattus norvegicus; assay: Percentage of nondisrupted animals selecting drug liver in 3 trained at 0.215 mg/kg; SDL; in short: as §4
# [15] = system: Rattus norvegicus; assay: Percentage of nondisrupted animals selecting drug liver in S-1c trained at 0.857 mg/kg; SDL
# [16] = system: Rattus norvegicus; assay: Number of animals tested to that of number of animals disrupted in 3 trained at 0.857 mg/kg; Number of animals tested=11; in short: as §3
# [17] = system: Rattus norvegicus; assay: Percentage of nondisrupted animals selecting drug liver in 3 trained at 0.857 mg/kg; SDL; in short: as §4
# [18] = system: Rattus norvegicus; assay: Tested for drug-discrimination stimulus effect at 0.429 mg/kg; 0.24-0.57; in short: as §2
# [19] = system: Rattus norvegicus; assay: Tested for drug-discrimination stimulus effect at 0.215 mg/kg; 0.31-0.74
# [20] = system: Rattus norvegicus; assay: Percentage of nondisrupted animals selecting drug liver in S-1c trained at 0.643 mg/kg; SDL
# [21] = system: Rattus norvegicus; assay: Number of animals tested to that of number of animals disrupted in S-1c trained at 0.215 mg/kg; Number of animals tested=10; in short: as §3
# [22] = system: Rattus norvegicus; assay: Percentage of nondisrupted animals selecting drug liver in S-1c trained at 0.215 mg/kg; SDL; in short: as §4
# [23] = system: Rattus norvegicus; assay: Number of animals tested to that of number of animals disrupted in S-1c trained at 0.643 mg/kg; Number of animals tested=10; in short: as §3
# [24] = system: Rattus norvegicus; assay: Number of animals tested to that of number of animals disrupted in 3 trained at 0.108 mg/kg; Number of animals tested=8; in short: as §3
# [25] = system: Rattus norvegicus; assay: Number of animals tested to that of number of animals disrupted in 3 trained at 0.643 mg/kg; Number of animals tested=12; in short: as §3
# [26] = system: Rattus norvegicus; assay: Number of animals tested to that of number of animals disrupted in S-1c trained at 0.857 mg/kg; Number of animals tested=10; in short: as §3
# [27] = system: Rattus norvegicus; assay: Percentage of nondisrupted animals selecting drug liver in S-1c trained at 0.429 mg/kg; SDL
# [28] = species: Rattus norvegicus; assay: Tested for drug-discrimination stimulus effect in 3-trained rats
smiles,measurement,setting,value
CC(N)Cc1ccc2c(c1)CCCC2 (stereo not given),IC50,[1],6.44 µM
same,IC50,[2],3.37 µM
same,IC50,[3],0.121 µM
CCC(Cc1ccc2c(c1)OCO2)NC (stereo not given),ED50,[4],0.79 mg/kg
CC(N)Cc1ccc2c(c1)CCO2 (stereo not given),Activity,[5],8
same,Activity,[6],6
same,SDL,[7],50%
same,SDL,[8],75%
same,Activity,[9],5
same,IC50,[2],3.24 µM
same,Activity,[10],5
same,IC50,[11],7.09 µM
same,SDL,[12],100%
same,SDL,[13],0%
same,SDL,[14],33%
same,SDL,[15],100%
same,IC50,[3],0.13 µM
same,Activity,[16],4
same,SDL,[17],86%
same,ED50,[18],0.37 mg/kg
same,ED50,[19],0.48 mg/kg
same,SDL,[20],71%
same,Activity,[21],2
same,SDL,[22],25%
same,Activity,[23],3
same,Activity,[24],3
same,Activity,[25],4
same,Activity,[26],4
same,SDL,[27],50%
COc1cc2c(cc1C)CC(N)C2 (stereo not given),ED50,[28],0.56 mg/kg
